Reference: ChEMBL document CHEMBL1154674, “Synthesis and evaluation of three 18F-labeled aminophenylbenzothiazoles as amyloid imaging agents” (J Med Chem, 2009)

How the values were obtained:
Type in all cases: ADME, organism-based, Macaca mulatta
[1] = Drug level in normal rhesus monkey parietal cortex assessed as standard uptake value at 81.2 MBq, iv after 47.5 mins by microPET; details: in vivo
[2] = Drug level in normal rhesus monkey white matter assessed as standard uptake value at 81.2 MBq, iv after 8 mins by microPET; details: in vivo
[3] = Drug level in normal rhesus monkey thalamus assessed as standard uptake value at 81.2 MBq, iv after 27.5 mins by microPET; details: in vivo
[4] = Drug level in normal rhesus monkey thalamus assessed as standard uptake value at 81.2 MBq, iv after 4.5 mins by microPET; details: in vivo, 0.075 h
[5] = Drug level in normal rhesus monkey white matter assessed as standard uptake value at 81.2 MBq, iv after 3.5 mins by microPET; details: in vivo
[6] = Drug level in normal rhesus monkey cerebellum assessed as standard uptake value at 81.2 MBq, iv after 85 mins by microPET; details: in vivo
Outline: (§1)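 One normal rhesus monkey, each tracer given iv via the vena saphena (81.2, 96.3 or 109.4 MBq), with 1 day between tracer injections. Dynamic brain μPET over 180 min used frames of 5 × 60 s, 5 × 120 s, 9 × 300 s and 12 × 600 s. Images were reconstructed by filtered back projection with a RAMP filter. Regional time-activity curves were expressed as SUV.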

[7] = Drug level in normal rhesus monkey frontal cortex assessed as standard uptake value at 81.2 MBq, iv after 0.5 mins by microPET; details: in vivo
Outline: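 Single normal rhesus monkey; each tracer given iv via the vena saphena, with 1 day between tracer injections. Dynamic μPET ran 180 min (5×60 s, 5×120 s, 9×300 s, 12×600 s). Images were reconstructed by filtered back projection with a RAMP filter. Regional time-activity curves were expressed as SUV.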

[8] = Drug level in normal rhesus monkey cerebellum assessed as standard uptake value at 81.2 MBq, iv after 27.5 mins by microPET; details: in vivo; outline: as §1
[9] = Drug level in normal rhesus monkey pons assessed as standard uptake value at 81.2 MBq, iv after 12 mins by microPET; details: in vivo, 0.2 h
[10] = Drug level in normal rhesus monkey frontal cortex assessed as standard uptake value at 96.3 MBq, iv after 17.5 mins by microPET; details: in vivo
[11] = Drug level in normal rhesus monkey thalamus assessed as standard uptake value at 96.3 MBq, iv after 3.5 mins by microPET; details: in vivo
[12] = Drug level in normal rhesus monkey thalamus assessed as standard uptake value at 96.3 MBq, iv after 115 mins by microPET; details: in vivo
[13] = Drug level in normal rhesus monkey cerebellum assessed as standard uptake value at 96.3 MBq, iv after 135 mins by microPET; details: in vivo, 2.25 h; outline: as §1
[14] = Drug level in normal rhesus monkey frontal cortex assessed as standard uptake value at 96.3 MBq, iv after 32.5 mins by microPET; details: in vivo
[15] = Drug level in normal rhesus monkey thalamus assessed as standard uptake value at 96.3 MBq, iv after 22.5 mins by microPET; details: in vivo, 0.375 h
[16] = Drug level in normal rhesus monkey thalamus assessed as standard uptake value at 96.3 MBq, iv after 32.5 mins by microPET; details: in vivo
[17] = Drug level in normal rhesus monkey thalamus assessed as standard uptake value at 109.4 MBq, iv after 93 mins by microPET; details: in vivo, 1.55 h
[18] = Drug level in normal rhesus monkey white matter assessed as standard uptake value at 109.4 MBq, iv after 0.375 mins by microPET; details: in vivo, 22 s
[19] = Drug level in normal rhesus monkey white matter assessed as standard uptake value at 109.4 MBq, iv after 22.5 mins by microPET; details: in vivo, 0.375 h
[20] = Drug level in normal rhesus monkey frontal cortex assessed as standard uptake value at 109.4 MBq, iv after 0.875 mins by microPET; details: in vivo, 52 s
[21] = Drug level in normal rhesus monkey frontal cortex assessed as standard uptake value at 109.4 MBq, iv after 81 mins by microPET; details: in vivo, 1.35 h
[22] = Drug level in normal rhesus monkey cerebellum assessed as standard uptake value at 109.4 MBq, iv after 0.875 mins by microPET; details: in vivo, 52 s
[23] = Drug level in normal rhesus monkey pons assessed as standard uptake value at 109.4 MBq, iv after 105 mins by microPET; details: in vivo, 1.75 h
[24] = Drug level in normal rhesus monkey thalamus assessed as standard uptake value at 109.4 MBq, iv after 111 mins by microPET; details: in vivo
[25] = Drug level in normal rhesus monkey white matter assessed as standard uptake value at 109.4 MBq, iv after 27.5 mins by microPET; details: in vivo
[26] = Drug level in normal rhesus monkey frontal cortex assessed as standard uptake value at 152.9 MBq, iv after 10 mins by microPET; details: in vivo
Outline: (§2)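 Single normal rhesus monkey; tracer given iv via the vena saphena, 1 day apart from the other tracer injections. Dynamic μPET ran 90 min (5×60 s, 5×120 s, 9×300 s, 3×600 s). Images were reconstructed by filtered back projection with a RAMP filter. Regional time-activity curves were expressed as SUV.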

[27] = Drug level in normal rhesus monkey frontal cortex assessed as standard uptake value at 152.9 MBq, iv after 27.5 mins by microPET; details: in vivo; outline: as §2
[28] = Drug level in normal rhesus monkey parietal cortex assessed as standard uptake value at 152.9 MBq, iv after 57.5 mins by microPET; details: in vivo
[29] = Drug level in normal rhesus monkey cerebellum assessed as standard uptake value at 152.9 MBq, iv after 3.5 mins by microPET; details: in vivo
Outline: (§3)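 One normal rhesus monkey received each tracer via the vena saphena, with 1 day between injections. Dynamic μPET ran 180 min for 18F tracers (5×60 s, 5×120 s, 9×300 s, 12×600 s) and 90 min for the 11C tracer (5×60 s, 5×120 s, 9×300 s, 3×600 s). Filtered back-projection reconstruction (RAMP filter) was used. Time-activity curves were drawn to give regional SUV.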

[30] = Drug level in normal rhesus monkey parietal cortex assessed as standard uptake value at 152.9 MBq, iv after 10 mins by microPET; details: in vivo
[31] = Drug level in normal rhesus monkey cerebellum assessed as standard uptake value at 152.9 MBq, iv after 65 mins by microPET; details: in vivo; outline: as §3
[32] = Drug level in normal rhesus monkey pons assessed as standard uptake value at 152.9 MBq, iv after 2.5 mins by microPET; details: in vivo
[33] = Drug level in normal rhesus monkey frontal cortex assessed as standard uptake value at 152.9 MBq, iv after 22.5 mins by microPET; details: in vivo, 0.375 h; outline: as §2
[34] = Drug level in normal rhesus monkey cerebellum assessed as standard uptake value at 152.9 MBq, iv after 52.5 mins by microPET; details: in vivo, 0.875 h; outline: as §3
[35] = Drug level in normal rhesus monkey white matter assessed as standard uptake value at 152.9 MBq, iv after 12 mins by microPET; details: in vivo, 0.2 h
[36] = Drug level in normal rhesus monkey thalamus assessed as standard uptake value at 152.9 MBq, iv after 65 mins by microPET; details: in vivo

In the case of `CNc1ccc2nc(-c3ccc([18F])cc3)sc2c1`, the SUV [1] is reported as 3.676, the SUV [2] is reported as 3.412 and the SUV [3] is reported as 5.4. The SUV [4] was 4.054, the SUV [5] was 3.019 and the SUV [6] was 1.864. The SUV [7] was 0.756, the SUV [8] was 2.224 and the SUV [9] was 5.701.
Compound `CN(C)c1ccc2nc(-c3ccc([18F])cc3)sc2c1` has an SUV [10] of 2.22, an SUV [11] of 2 and an SUV [12] of 2.14. The SUV [13] was 0.94, the SUV [14] was 2.14 and the SUV [15] was 2.35. For the same compound, the SUV [16] was 2.33.
In the case of `Nc1ccc2nc(-c3ccc([18F])cc3)sc2c1`, the SUV [17] is reported as 5.05, the SUV [18] is reported as -0.01 and the SUV [19] is reported as 3.04. For the same compound, the SUV [20] was 1.73, the SUV [21] was 4.41 and the SUV [22] was 3.51. For the same compound, the SUV [23] was 4.79, the SUV [24] was 4.72 and the SUV [25] was 3.2.
With `[11CH3]Nc1ccc(-c2nc3ccc(O)cc3s2)cc1` [PITTSBURGH COMPOUND B] the SUV [26] was 2.163, the SUV [27] was 1.215 and the SUV [28] was 0.742. It also gave an SUV [29] of 2.17, an SUV [30] of 2.18 and an SUV [31] of 0.723. It also gave an SUV [32] of 1.05, an SUV [33] of 1.373 and an SUV [34] of 0.813. The SUV [35] was 1.434 and the SUV [36] was 0.85.
